Assay type: in vivo, Sprague–Dawley rats
Outline: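 Male Sprague–Dawley rats (210–240 g) were fed a control diet or control diet plus 2.5, 5 or 10% test fiber for 2 wk, then dosed orally with test material at 200 or 2,000 mg/kg (n = 5 per group). Tail-vein blood was drawn at 0–24 h. Plasma was spun at 4,000 × g and deproteinized with acetonitrile. LC-MS/MS used MRM with an amlodipine internal standard. Cmax and Tmax were read from the profiles.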

[1] = 10% NUTRIOSE in the diet, ginseng extract-treated rats

## CC(C)=CCC[C@](C)(O[C@@H]1O[C@H](CO)[C@@H](O)[C@H](O)[C@H]1O)[C@H]1CC[C@]2(C)[C@@H]1[C@H](O)C[C@@H]1[C@@]3(C)CC[C@H](O[C@@H]4O[C@H](CO)[C@@H](O)[C@H](O)[C@H]4O[C@@H]4O[C@H](CO)[C@@H](O)[C@H](O)[C@H]4O)C(C)(C)[C@@H]3CC[C@]12C [ginsenoside Rd]
[1]
  fold increase of AUC of ginsenoside Rd by NUTRIOSE: 1.34 fold
  fold increase of Cmax of ginsenoside Rd by NUTRIOSE: 1.34 fold
Ginsenoside Rb1-treated rats
  time after administration at which ginsenoside Rd was detected in blood: 8 h
Same oral dosage of ginsenoside Rb1 and ginseng extract
  AUC of ginsenoside Rd, fold higher in ginseng extract-treated than in ginsenoside Rb1-treated rats: 13.5 fold

— PMC4213839 (Journal of Ginseng Research, 2014)
